Experimental data: ChEMBL document CHEMBL1129573, “Structure-activity relationships in a series of substituted indolocarbazoles: topoisomerase I and protein kinase C inhibition and antitumoral and antimicrobial properties” (J Med Chem, 1996)
In brackets after ≈: the same amount, converted by molar mass. Several values for one entry are separate records, joined by “and”; a condition that tells them apart may be missing. Equal entries are not always repeated.

Experiments:
B16 [1] = experiment: Antiproliferative activity against B16 mouse melanoma cells; assay type: functional, cell-based
Summary of the method: (§1)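 B16 mouse melanoma cells (EMEM, 10% FCS, 37 °C, 5% CO2) plated at 200 cells/dish, adhered 20 h, then exposed 24 h to increasing drug concentrations. Drug medium removed, PBS wash, 12 days regrowth in fresh medium.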

Bacillus cereus = experiment: Antimicrobial activity on Bacillus cereus; assay type: functional
[2] = target: Protein kinase C alpha type (Homo sapiens, UniProt P17252); experiment: Inhibition of Protein Kinase C(PKC)
Summary of the method: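 Procedure a: PKC (0.5 μg/mL) with histone IIIs (2.4 mg/mL), 10 μM ATP plus [γ32P]ATP, 10 mM MgCl2, 0.1 mM CaCl2, phosphatidylserine and diacylglycerol (10 mg/mL each), 50 mM Tris pH 7.5, at 30 °C for 12 min. TCA precipitation, histone-bound 32P counted by scintillation; triplicate.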

P388 = experiment: Antiproliferative activity against P388 Murine Leukemia cells; assay type: functional, cell-based; details: Mus musculus
[3] = system: DNA topoisomerase II (Bos taurus); experiment: Inhibitory activity towards Topoisomerase 2 from calf thymus
[4] = system: DNA topoisomerase I (Bos taurus); experiment: Inhibitory activity towards Topoisomerase 1 from calf thymus.
[5] = Inhibition of Protein Kinase A (PKA).
Summary of the method: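 PKA (1 μg/mL) phosphorylating histone IIa (1 mg/mL) with 10 μM ATP plus [γ32P]ATP, 5 mM MgCl2, 50 mM Tris pH 7.0, at 30 °C for 12 min. Stopped with 12% TCA with BSA carrier, reprecipitated. 32P incorporated into histone counted by scintillation; triplicate.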

Mus musculus [6] = experiment: Antitumor activity against mice with B16 melanoma was assessed from the ratio of median survival time of treated animals (T) to controls animals, at 16 mg/Kg; assay type: functional
Summary of the method: (§2)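 Male B6D2F1 mice given 0.5 × 10⁶ B16 melanoma cells subcutaneously on the dorsum on day 0 (cells maintained in MEM culture). Drug given intraperitoneally on days 1, 5 and 9. Controls received DMSO–olive oil solvent. Six mice per treated group, 12 controls. Median survival time compared with controls, reported as oncostatic index T/C × 100.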

Mus musculus [7] = experiment: Antitumor activity against mice with B16 melanoma was assessed from the ratio of median survival time of treated animals (T) to controls animals, at 2 mg/Kg; assay type: functional; summary of the method: as §2
Mus musculus [8] = experiment: Antitumor activity against mice with B16 melanoma was assessed from the ratio of median survival time of treated animals (T) to controls animals, at 64 mg/Kg; assay type: functional; summary of the method: as §2
Mus musculus [9] = experiment: Antitumor activity against mice with P388 leukemia cell was assessed from the ratio of median survival time of treated animals (T) to controls animals, at 16 mg/Kg; assay type: functional
Summary of the method: (§3)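 Male B6D2F1 mice injected intraperitoneally with 1×10^6 P388 leukemia cells on day 0 (line kept by weekly intraperitoneal passage in male DBA/2 mice). Drug given intraperitoneally on days 1, 5 and 9. Controls received DMSO–olive oil solvent. Six mice per treated group, 12 controls. Median survival time compared with controls, reported as oncostatic index T/C × 100.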

Mus musculus [10] = experiment: Antitumor activity against mice with P388 leukemia cell was assessed from the ratio of median survival time of treated animals (T) to controls animals, at 2 mg/Kg; assay type: functional; summary of the method: as §3
Mus musculus [11] = experiment: Antitumor activity against mice with P388 leukemia cell was assessed from the ratio of median survival time of treated animals (T) to controls animals, at 64 mg/Kg; assay type: functional; summary of the method: as §3
Mus musculus [12] = experiment: In vivo efficacy study on mice with P388 Leukemia Cells determined after administration of 16 mg/kg/day dosage; assay type: functional; summary of the method: as §3
Mus musculus [13] = experiment: In vivo efficacy study on mice with P388 Leukemia Cells determined after administration of 2 mg/kg/day dosage; assay type: functional; summary of the method: as §3
Mus musculus [14] = experiment: In vivo efficacy study on mice with P388 Leukemia Cells determined after administration of 64 mg/kg/day dosage; assay type: functional; summary of the method: as §3
Mus musculus [15] = experiment: In vivo efficacy study on mice with B16 Melanoma cells determined after administration of 2 mg/kg/day dosage; assay type: functional, Melanoma cell; summary of the method: as §2
Mus musculus [16] = experiment: In vivo efficacy study on mice with B16 Melanoma cells determined after administration of 64 mg/kg/day dosage; assay type: functional, Melanoma cell; summary of the method: as §2
Mus musculus [17] = experiment: In vivo efficacy study on mice with B16 Melanoma cells determined after administration of 16 mg/kg/day dosage; assay type: functional, Melanoma cell; summary of the method: as §2
Mus musculus [18] = experiment: In vivo efficacy study on mice with B16 Melanoma Cells determined after administration of 64 mg/kg/day dosage; assay type: functional; summary of the method: as §2
B16 [19] = experiment: Compound was evaluated for antiproliferative activity against B16 mouse melanoma cells *= Partially precipitated in DMSO; assay type: functional, cell-based; summary of the method: as §1

IC50 (B16 [1]) [µM] | MIC (Bacillus cereus) [µg/mL] | IC50 [2] [µM] | IC50 (P388) [µM] | MIC [3] [µg/mL] | MIC [4] [µg/mL] | IC50 [5] [µM] | Compound | other results
> 100 | 50 (≈ 136 µM) | > 100 | 3.5 | > 10 | 1 (≈ 2.71 µM) | – | O=CNN1C(=O)c2c(c3c4ccccc4[nH]c3c3[nH]c4ccccc4c23)C1=O | –
0.3 | 0.8 (≈ 1.37 µM) | > 100 | 0.1 | > 10 | 0.1 (≈ 0.171 µM) | – | COC1C(CO)OC(n2c3c(Cl)cccc3c3c4c(c5c6cccc(Cl)c6[nH]c5c32)C(=O)N(N)C4=O)C(O)C1O (configuration not stated) | –
– | 12.5 (≈ 25.6 µM) | 3.7 | 3 | > 10 | 0.01 (≈ 0.0205 µM) | – | COC1C(CO)OC(n2c3ccccc3c3c4c(c5c6ccccc6[nH]c5c32)CNC4=O)C(O)C1O (configuration not stated) | –
5.8 | 25 (≈ 48.3 µM) | 40 | 3 | > 10 | 0.1 (≈ 0.193 µM) | – | COC1C(CO)OC(n2c3ccccc3c3c4c(c5c6ccccc6[nH]c5c32)C(=O)N(O)C4=O)C(O)C1O (configuration not stated) | –
0.7 | 3.1 (≈ 5.29 µM) | 68 | 0.5 | > 10 | 0.3 (≈ 0.512 µM) | – | COC1C(CO)OC(n2c3c(Cl)cccc3c3c4c(c5c6cccc(Cl)c6[nH]c5c32)C(=O)N(O)C4=O)C(O)C1O (configuration not stated) | –
– | 25 (≈ 45.9 µM) | > 100 | 0.3 | > 10 | 0.1 (≈ 0.184 µM) | – | COC1C(CO)OC(n2c3ccccc3c3c4c(c5c6ccccc6[nH]c5c32)C(=O)N(NC=O)C4=O)C(O)C1O (configuration not stated) | –
– | 50 (≈ 126 µM) | 78 | > 10 | – | – | – | NNC(=O)NN1C(=O)c2c(c3c4ccccc4[nH]c3c3[nH]c4ccccc4c23)C1=O | IC50 (B16 [19]): 75 µM
> 125 | 3.1 (≈ 5.57 µM) | 28.8 | 3 | > 10 | 1 (≈ 1.8 µM) | > 100 | COC1C(CO)OC(n2c3c(Cl)cccc3c3c4c(c5c6cccc(Cl)c6[nH]c5c32)CNC4=O)C(O)C1O (configuration not stated) | –
4.1 | 50 (≈ 96.8 µM) | > 100 | 0.3 | > 10 | 0.1 (≈ 0.194 µM) | – | COC1C(CO)OC(n2c3ccccc3c3c4c(c5c6ccccc6[nH]c5c32)C(=O)N(N)C4=O)C(O)C1O (configuration not stated) | –
– | 3.1 (≈ 5.05 µM) | > 100 | 0.3 | > 10 | 1 (≈ 1.63 µM) | – | COC1C(CO)OC(n2c3c(Cl)cccc3c3c4c(c5c6cccc(Cl)c6[nH]c5c32)C(=O)N(NC=O)C4=O)C(O)C1O (configuration not stated) | –
17.5 | > 50 | > 100 | 3.5 | > 10 | 1 (≈ 1.99 µM) | > 100 | CO[C@H]1[C@H](O)[C@@H](O)[C@H](n2c3ccccc3c3c4c(c5c6ccccc6[nH]c5c32)C(=O)NC4=O)O[C@@H]1CO | –

Further lines, the compound ahead of its results:

Compound | IC50 (B16 [1]) [µM] | MIC (Bacillus cereus) [µg/mL] | IC50 [2] [µM] | IC50 (P388) [µM] | MIC [3] [µg/mL] | MIC [4] [µg/mL] | IC50 [5] [µM] | other results
O=C1NC(=O)c2c1c1c3ccccc3[nH]c1c1[nH]c3ccccc3c21 [STAUROSPORINE AGLYCON] | > 100 | > 50 | – | 4 | – | – | 60 | –
O=CNN1C(=O)c2c(c3c4cccc(Cl)c4[nH]c3c3[nH]c4c(Cl)cccc4c23)C1=O | – | > 50 | > 100 | > 10 | – | – | – | –
O=C1NC(=O)c2c1c1c3cccc(Cl)c3[nH]c1c1[nH]c3c(Cl)cccc3c21 | 24 | > 50 | > 100 | > 10 | – | – | > 100 | –
O=C1NCc2c1c1c3cccc(Cl)c3[nH]c1c1[nH]c3c(Cl)cccc3c21 | – | 6.25 (≈ 16.4 µM) | > 100 | 3.5 | > 10 | > 10 | > 100 | –
O=C1c2c(c3c4ccccc4[nH]c3c3[nH]c4ccccc4c23)C(=O)N1CCO | > 150 | > 50 | > 100 | 7 | > 10 | > 10 | – | –
O=C1NCc2c1c1c3ccccc3[nH]c1c1[nH]c3ccccc3c21 [STAUROSPORINONE] | 4.8 | > 50 | – | 4 | – | – | 25.7 | T/C x100 (Mus musculus [6]): 122; T/C x100 (Mus musculus [7]): 94; T/C x100 (Mus musculus [8]): 106; T/C x100 (Mus musculus [9]): 100; T/C x100 (Mus musculus [10]): 100; T/C x100 (Mus musculus [11]): 104; Mean survival in days (Mus musculus [12]): 11; Mean survival in days (Mus musculus [13]): 11; Mean survival in days (Mus musculus [14]): 11.5; Mean survival in days (Mus musculus [15]): 23; Mean survival in days (Mus musculus [16]): 26; Mean survival in days (Mus musculus [17]): 30
NN1C(=O)c2c(c3c4ccccc4[nH]c3c3[nH]c4ccccc4c23)C1=O | > 250 | > 50 | 43.5 | > 10 | – | – | 44.6 | –
O=C1c2c(c3c4ccccc4[nH]c3c3[nH]c4ccccc4c23)C(=O)N1O | 4.6 | > 50 | 79.2 | > 10 | > 10 | > 10 | 41.5 | T/C x100 (Mus musculus [6]): 128; T/C x100 (Mus musculus [7]): 112; T/C x100 (Mus musculus [8]): 112; T/C x100 (Mus musculus [9]): 100; T/C x100 (Mus musculus [10]): 104; T/C x100 (Mus musculus [11]): 100; Mean survival in days (Mus musculus [12]): 11; Mean survival in days (Mus musculus [13]): 11.5; Mean survival in days (Mus musculus [14]): 11; Mean survival in days (Mus musculus [15]): 27.5; Mean survival in days (Mus musculus [18]): 27.5; Mean survival in days (Mus musculus [17]): 31.5
O=C1NC(O)c2c1c1c3ccccc3[nH]c1c1[nH]c3ccccc3c21 (configuration not stated) | – | 6.25 (≈ 19.1 µM) | – | 0.3 | – | – | 34 | –
NN1C(=O)c2c(c3c4cccc(Cl)c4[nH]c3c3[nH]c4c(Cl)cccc4c23)C1=O | 17 | – | > 100 | > 10 | > 10 | > 10 | – | –
O=C1NC(O)c2c1c1c3cccc(Cl)c3[nH]c1c1[nH]c3c(Cl)cccc3c21 (configuration not stated) | 8.4 | > 50 | > 100 | 9 | > 10 | > 10 | > 100 | –
CO[C@H]1[C@H](O)[C@@H](O)[C@H](n2c3c(Cl)cccc3c3c4c(c5c6cccc(Cl)c6[nH]c5c32)C(=O)NC4=O)O[C@@H]1CO [REBECCAMYCIN] | 0.48 | 6.25 (≈ 11 µM) | – | 0.3 | – | – | > 100 | T/C x100 (Mus musculus [6]): 112; T/C x100 (Mus musculus [7]): 124; T/C x100 (Mus musculus [8]): 106; T/C x100 (Mus musculus [9]): 150; T/C x100 (Mus musculus [10]): 136; T/C x100 (Mus musculus [11]): 164; Mean survival in days (Mus musculus [12]): 16.5; Mean survival in days (Mus musculus [13]): 15; Mean survival in days (Mus musculus [14]): 18; Mean survival in days (Mus musculus [15]): 30.5; Mean survival in days (Mus musculus [17]): 27.5 and 26
